# Measurements published in ChEMBL document CHEMBL4396885, “Thioether-based 2-aminobenzamide derivatives: Novel HDAC inhibitors with potent in vitro and in vivo antitumor activity” (Eur J Med Chem, 2019).
# How the values were obtained:
# SMMC-7721 [1] = test: Antiproliferative activity against human SMMC7721 cells assessed as growth inhibition at 8 uM after 72 hrs by CCK-8 assay relative to control; format: functional; details: SMMC-7721, 72 h, read-out: GI
# A549 [2] = test: Antiproliferative activity against human A549 cells assessed as growth inhibition at 2 uM after 72 hrs by CCK-8 assay relative to control; format: functional; details: A549, 72 h, read-out: GI
# HCT-116 [3] = test: Antiproliferative activity against human HCT116 cells assessed as decrease in cell viability after 72 hrs by CCK-8 assay; format: functional, cell-based; details: HCT-116, 72 h
# Summary of the method: (§1)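 Cells grown to 70–85% confluence (A375, A549, HCT116 in RPMI1640; HeLa, SMMC7721 in DMEM; 10% FBS, 37 °C, 5% CO2), seeded 4000/well, dosed after 12 h across a concentration range, incubated 72 h, then CCK-8 for 1 h; absorbance at 450 nm. IC50 as mean ± SD of three separate experiments.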
# SMMC-7721 [4] = test: Antiproliferative activity against human SMMC7721 cells assessed as growth inhibition at 2 uM after 72 hrs by CCK-8 assay relative to control; format: functional; details: SMMC-7721, 72 h, read-out: GI
# A549 [5] = test: Antiproliferative activity against human A549 cells assessed as decrease in cell viability after 72 hrs by CCK-8 assay; format: functional, cell-based; details: A549, 72 h; summary of the method: as §1
# HeLa [6] = test: Antiproliferative activity against human HeLa cells assessed as decrease in cell viability after 72 hrs by CCK-8 assay; format: functional, cell-based; summary of the method: as §1
# HCT-116 [7] = test: Antiproliferative activity against human HCT116 cells assessed as growth inhibition at 8 uM after 72 hrs by CCK-8 assay relative to control; format: functional; details: HCT-116, 72 h, read-out: GI
# A-375 [8] = test: Antiproliferative activity against human A375 cells assessed as decrease in cell viability after 72 hrs by CCK-8 assay; format: functional, cell-based; details: A-375, 72 h; summary of the method: as §1
# HCT-116 [9] = test: Antiproliferative activity against human HCT116 cells assessed as growth inhibition at 2 uM after 72 hrs by CCK-8 assay relative to control; format: functional; details: HCT-116, 72 h, read-out: GI
# HeLa [10] = test: Antiproliferative activity against human HeLa cells assessed as growth inhibition at 8 uM after 72 hrs by CCK-8 assay relative to control; format: functional; details: read-out: GI
# A-375 [11] = test: Antiproliferative activity against human A375 cells assessed as growth inhibition at 2 uM after 72 hrs by CCK-8 assay relative to control; format: functional; details: A-375, 72 h, read-out: GI
# SMMC-7721 [12] = test: Antiproliferative activity against human SMMC7721 cells assessed as decrease in cell viability after 72 hrs by CCK-8 assay; format: functional, cell-based; details: SMMC-7721, 72 h; summary of the method: as §1
# A-375 [13] = test: Antiproliferative activity against human A375 cells assessed as growth inhibition at 8 uM after 72 hrs by CCK-8 assay relative to control; format: functional; details: A-375, 72 h, read-out: GI
# A549 [14] = test: Antiproliferative activity against human A549 cells assessed as growth inhibition at 8 uM after 72 hrs by CCK-8 assay relative to control; format: functional; details: A549, 72 h, read-out: GI
# HeLa [15] = test: Antiproliferative activity against human HeLa cells assessed as growth inhibition at 2 uM after 72 hrs by CCK-8 assay relative to control; format: functional; details: read-out: GI
# Histone deacetylase 8 = molecular target: T1, Histone deacetylase 8 (Homo sapiens, UniProt Q9BY41); test: Inhibition of recombinant human HDAC8 assessed as decrease in deacetylation of FLUOR DE LYS substrate preincubated for 10 mins followed by substrate addition and measured after 30 mins by fluorescence based assay
# T1 sequence (Q9BY41 whole entry): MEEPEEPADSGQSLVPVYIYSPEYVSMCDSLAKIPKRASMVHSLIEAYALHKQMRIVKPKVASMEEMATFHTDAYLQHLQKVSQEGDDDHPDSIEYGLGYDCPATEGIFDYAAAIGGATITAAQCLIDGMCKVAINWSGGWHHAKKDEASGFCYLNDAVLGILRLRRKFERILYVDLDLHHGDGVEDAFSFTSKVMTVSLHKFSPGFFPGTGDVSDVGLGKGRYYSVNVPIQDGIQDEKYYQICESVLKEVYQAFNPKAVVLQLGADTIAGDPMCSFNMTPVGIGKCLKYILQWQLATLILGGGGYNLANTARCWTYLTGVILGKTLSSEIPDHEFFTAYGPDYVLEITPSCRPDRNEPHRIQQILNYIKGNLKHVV
# [16] = molecular target: T2, Protein deacetylase HDAC6 (Homo sapiens, UniProt Q9UBN7); test: Inhibition of recombinant human His tagged HDAC6 expressed in baculovirus infected insect cells assessed as decrease in deacetylation of FLUOR DE LYS SIRT1 substrate by measuring decrease in fluorescence preincubated for 10 mins followed by substrate addition and measured after 30 mins by fluorescence based assay
# T2 sequence (Q9UBN7 whole entry): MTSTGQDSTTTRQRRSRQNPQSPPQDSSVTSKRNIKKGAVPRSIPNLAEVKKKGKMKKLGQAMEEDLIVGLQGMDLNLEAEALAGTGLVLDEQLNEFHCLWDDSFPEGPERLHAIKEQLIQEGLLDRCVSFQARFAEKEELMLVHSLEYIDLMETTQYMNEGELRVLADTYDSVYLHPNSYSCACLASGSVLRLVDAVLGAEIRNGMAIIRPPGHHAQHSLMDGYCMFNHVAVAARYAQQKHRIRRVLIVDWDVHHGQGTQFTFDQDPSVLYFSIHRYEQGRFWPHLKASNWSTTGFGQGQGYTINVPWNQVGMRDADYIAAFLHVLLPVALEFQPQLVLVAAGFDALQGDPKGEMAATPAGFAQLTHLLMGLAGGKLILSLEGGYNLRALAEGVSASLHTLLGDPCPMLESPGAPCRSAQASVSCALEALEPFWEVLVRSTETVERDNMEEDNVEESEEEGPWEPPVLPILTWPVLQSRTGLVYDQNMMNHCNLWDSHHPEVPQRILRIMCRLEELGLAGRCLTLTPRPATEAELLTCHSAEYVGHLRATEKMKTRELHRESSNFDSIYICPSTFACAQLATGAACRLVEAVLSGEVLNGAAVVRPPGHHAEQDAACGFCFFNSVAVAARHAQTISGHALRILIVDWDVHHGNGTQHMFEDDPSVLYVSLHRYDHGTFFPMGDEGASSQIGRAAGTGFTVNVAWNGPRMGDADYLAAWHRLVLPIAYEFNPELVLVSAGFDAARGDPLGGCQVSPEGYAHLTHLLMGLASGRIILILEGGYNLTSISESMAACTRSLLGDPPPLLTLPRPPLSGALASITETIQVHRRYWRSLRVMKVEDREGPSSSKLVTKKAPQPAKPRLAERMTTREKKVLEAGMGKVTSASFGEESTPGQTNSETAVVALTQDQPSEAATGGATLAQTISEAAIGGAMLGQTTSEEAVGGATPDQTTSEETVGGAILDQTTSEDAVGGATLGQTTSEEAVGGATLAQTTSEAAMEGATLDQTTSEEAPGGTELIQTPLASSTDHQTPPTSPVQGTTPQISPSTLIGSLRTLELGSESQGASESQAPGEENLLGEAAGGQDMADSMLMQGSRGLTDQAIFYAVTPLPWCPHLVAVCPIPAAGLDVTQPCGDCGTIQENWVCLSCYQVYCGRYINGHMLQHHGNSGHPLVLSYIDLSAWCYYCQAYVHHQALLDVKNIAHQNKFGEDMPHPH
# [17] = molecular target: Histone deacetylase 3/NCoR1 (Homo sapiens, UniProt O15379); test: Inhibition of recombinant human HDAC3/NCOR1 assessed as decrease in deacetylation of FLUOR DE LYS SIRT1 substrate preincubated for 10 mins followed by substrate addition and measured after 30 mins by fluorescence based assay; format: protein-complex assay
# Histone deacetylase 3/NCoR1, sequence (O15379 whole entry): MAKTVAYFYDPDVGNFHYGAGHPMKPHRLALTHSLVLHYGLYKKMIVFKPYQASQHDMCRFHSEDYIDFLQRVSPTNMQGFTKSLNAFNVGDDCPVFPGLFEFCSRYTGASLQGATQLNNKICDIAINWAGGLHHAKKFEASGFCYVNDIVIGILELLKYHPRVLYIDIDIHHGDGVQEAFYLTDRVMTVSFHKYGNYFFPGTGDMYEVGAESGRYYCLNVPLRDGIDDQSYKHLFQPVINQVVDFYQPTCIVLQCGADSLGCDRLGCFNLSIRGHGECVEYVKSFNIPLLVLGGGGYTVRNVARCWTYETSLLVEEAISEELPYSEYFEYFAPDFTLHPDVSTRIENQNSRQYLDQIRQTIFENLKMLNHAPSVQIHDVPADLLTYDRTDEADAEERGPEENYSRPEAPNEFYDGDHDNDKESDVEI
# Histone deacetylase 3/NCoR1, sequence (O75376 whole entry, further chain): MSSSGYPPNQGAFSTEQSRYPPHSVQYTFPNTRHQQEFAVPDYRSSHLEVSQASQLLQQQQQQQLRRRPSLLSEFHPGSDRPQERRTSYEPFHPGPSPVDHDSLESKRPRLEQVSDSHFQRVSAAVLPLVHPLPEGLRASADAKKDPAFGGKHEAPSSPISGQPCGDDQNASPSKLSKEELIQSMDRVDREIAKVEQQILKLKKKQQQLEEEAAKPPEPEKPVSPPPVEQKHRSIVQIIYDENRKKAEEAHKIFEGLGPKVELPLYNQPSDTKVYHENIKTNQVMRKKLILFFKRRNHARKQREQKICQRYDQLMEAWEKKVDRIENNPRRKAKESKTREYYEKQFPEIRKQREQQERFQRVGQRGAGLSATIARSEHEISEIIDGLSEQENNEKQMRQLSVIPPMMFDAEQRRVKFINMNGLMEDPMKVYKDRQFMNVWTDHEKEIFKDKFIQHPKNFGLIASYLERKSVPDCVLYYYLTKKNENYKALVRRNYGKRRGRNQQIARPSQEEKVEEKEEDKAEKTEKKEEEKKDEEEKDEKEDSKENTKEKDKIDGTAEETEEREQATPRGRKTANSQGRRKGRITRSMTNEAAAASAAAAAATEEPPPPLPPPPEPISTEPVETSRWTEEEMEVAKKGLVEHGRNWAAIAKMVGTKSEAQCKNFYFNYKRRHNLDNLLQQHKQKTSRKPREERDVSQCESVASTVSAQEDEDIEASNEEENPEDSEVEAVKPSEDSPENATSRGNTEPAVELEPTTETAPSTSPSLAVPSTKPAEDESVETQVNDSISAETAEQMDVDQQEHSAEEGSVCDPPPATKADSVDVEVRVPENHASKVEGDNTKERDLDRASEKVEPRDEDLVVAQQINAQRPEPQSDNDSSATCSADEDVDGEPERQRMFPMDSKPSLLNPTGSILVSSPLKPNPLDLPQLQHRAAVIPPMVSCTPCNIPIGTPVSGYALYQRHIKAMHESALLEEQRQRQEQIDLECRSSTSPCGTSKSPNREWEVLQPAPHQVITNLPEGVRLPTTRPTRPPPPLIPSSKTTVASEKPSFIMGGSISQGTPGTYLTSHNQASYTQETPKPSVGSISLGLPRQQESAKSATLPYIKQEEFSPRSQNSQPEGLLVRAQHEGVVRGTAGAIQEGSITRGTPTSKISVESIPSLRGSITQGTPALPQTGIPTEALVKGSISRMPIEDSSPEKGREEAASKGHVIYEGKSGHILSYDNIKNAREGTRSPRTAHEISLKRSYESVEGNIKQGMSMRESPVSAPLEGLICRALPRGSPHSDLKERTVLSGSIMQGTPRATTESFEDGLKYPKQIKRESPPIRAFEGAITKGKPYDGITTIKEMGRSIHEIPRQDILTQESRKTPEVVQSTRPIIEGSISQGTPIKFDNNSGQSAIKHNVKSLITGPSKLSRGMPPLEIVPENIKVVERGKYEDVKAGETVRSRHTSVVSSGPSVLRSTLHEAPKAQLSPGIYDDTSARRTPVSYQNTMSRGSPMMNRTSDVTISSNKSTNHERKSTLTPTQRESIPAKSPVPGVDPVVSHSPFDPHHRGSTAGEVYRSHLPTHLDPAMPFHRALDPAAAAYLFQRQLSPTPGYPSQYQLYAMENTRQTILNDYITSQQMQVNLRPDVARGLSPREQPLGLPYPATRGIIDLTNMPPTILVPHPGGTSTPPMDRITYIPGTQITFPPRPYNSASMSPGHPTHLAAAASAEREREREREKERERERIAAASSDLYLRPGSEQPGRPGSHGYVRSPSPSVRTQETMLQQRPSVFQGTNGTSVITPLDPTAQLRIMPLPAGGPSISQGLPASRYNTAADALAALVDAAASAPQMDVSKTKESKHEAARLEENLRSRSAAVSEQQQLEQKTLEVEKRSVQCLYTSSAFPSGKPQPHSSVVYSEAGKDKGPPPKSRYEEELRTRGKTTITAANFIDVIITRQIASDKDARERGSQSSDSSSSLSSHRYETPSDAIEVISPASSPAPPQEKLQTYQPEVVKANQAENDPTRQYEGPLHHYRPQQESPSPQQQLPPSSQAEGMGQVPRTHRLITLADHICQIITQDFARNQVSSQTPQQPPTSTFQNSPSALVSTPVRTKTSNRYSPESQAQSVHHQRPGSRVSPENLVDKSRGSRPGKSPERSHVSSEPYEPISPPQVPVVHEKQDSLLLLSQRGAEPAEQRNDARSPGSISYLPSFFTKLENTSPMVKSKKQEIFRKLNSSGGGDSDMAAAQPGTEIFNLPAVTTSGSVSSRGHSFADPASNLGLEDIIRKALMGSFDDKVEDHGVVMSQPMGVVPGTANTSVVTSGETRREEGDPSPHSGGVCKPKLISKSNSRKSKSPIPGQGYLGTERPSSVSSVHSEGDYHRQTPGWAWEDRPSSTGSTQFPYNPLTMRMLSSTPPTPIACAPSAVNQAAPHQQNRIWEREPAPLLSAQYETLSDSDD
# Histone deacetylase 1 = Histone deacetylase 1 (Homo sapiens, UniProt Q13547); test: Inhibition of recombinant human His tagged HDAC1 expressed in baculovirus infected insect cells assessed as decrease in deacetylation of FLUOR DE LYS Green substrate preincubated for 10 mins followed by substrate addition and measured after 30 mins by fluorescence based assay
# Histone deacetylase 1, sequence (Q13547 whole entry): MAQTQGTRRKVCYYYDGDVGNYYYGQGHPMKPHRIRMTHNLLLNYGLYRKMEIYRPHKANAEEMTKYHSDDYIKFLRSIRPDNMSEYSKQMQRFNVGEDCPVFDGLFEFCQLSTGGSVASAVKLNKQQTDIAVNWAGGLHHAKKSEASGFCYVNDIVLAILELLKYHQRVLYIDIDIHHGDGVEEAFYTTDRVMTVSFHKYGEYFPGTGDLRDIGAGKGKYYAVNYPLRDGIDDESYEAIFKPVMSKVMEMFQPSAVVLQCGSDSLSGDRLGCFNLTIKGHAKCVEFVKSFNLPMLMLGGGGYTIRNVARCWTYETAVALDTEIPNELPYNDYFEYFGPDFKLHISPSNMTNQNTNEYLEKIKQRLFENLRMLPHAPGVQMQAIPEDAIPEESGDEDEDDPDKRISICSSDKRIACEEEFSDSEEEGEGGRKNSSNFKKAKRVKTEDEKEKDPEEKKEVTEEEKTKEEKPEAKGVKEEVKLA
# NIH3T3 = test: Cytotoxicity against mouse NIH/3T3 cells assessed as reduction in cell viability after 72 hrs by CCK-8 assay; format: cell-based; details: NIH3T3, 72 h
# Histone deacetylase 2 = Histone deacetylase 2 (Homo sapiens, UniProt Q92769); test: Inhibition of recombinant human HDAC2 assessed as decrease in deacetylation of FLUOR DE LYS Green substrate preincubated for 10 mins followed by substrate addition and measured after 30 mins by fluorescence based assay
# Histone deacetylase 2, sequence (Q92769 whole entry): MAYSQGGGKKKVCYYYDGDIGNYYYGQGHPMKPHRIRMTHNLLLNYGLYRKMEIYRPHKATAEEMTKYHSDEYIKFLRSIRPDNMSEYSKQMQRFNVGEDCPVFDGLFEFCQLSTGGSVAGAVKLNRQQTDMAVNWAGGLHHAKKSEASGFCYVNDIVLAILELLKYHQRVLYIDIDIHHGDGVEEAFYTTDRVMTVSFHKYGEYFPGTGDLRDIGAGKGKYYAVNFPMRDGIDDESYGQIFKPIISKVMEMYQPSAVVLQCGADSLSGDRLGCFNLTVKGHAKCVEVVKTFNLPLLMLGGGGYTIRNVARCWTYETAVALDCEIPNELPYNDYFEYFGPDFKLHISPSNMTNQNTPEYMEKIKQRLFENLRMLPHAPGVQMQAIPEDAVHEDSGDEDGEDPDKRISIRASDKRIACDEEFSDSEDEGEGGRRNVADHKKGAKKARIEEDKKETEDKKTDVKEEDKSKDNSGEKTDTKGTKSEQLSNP
# Histone deacetylase = test: Inhibition of HDAC in human HeLa cell nuclear extract assessed as decrease in deacetylation of FLUOR DE LYS Green substrate preincubated for 10 mins followed by substrate addition and measured after 30 mins by fluorescence based assay; format: cell-free
Structure (SMILES),IC50 (HCT-116 [3]) [nM],IC50 (A549 [5]) [nM],IC50 (HeLa [6]) [nM],IC50 (A-375 [8]) [nM],IC50 (SMMC-7721 [12]) [nM],inhibition of growth at 8 µM (SMMC-7721 [1]) [%],inhibition of growth at 2 µM (A549 [2]) [%],inhibition of growth at 2 µM (SMMC-7721 [4]) [%],inhibition of growth at 8 µM (HCT-116 [7]) [%],inhibition of growth at 2 µM (HCT-116 [9]) [%],inhibition of growth at 8 µM (HeLa [10]) [%],inhibition of growth at 2 µM (A-375 [11]) [%],inhibition of growth at 8 µM (A-375 [13]) [%],inhibition of growth at 8 µM (A549 [14]) [%],inhibition of growth at 2 µM (HeLa [15]) [%],also measured
Nc1ccccc1NC(=O)c1ccc(CSCCc2ccccc2)cc1,2810,3250,6430,2860,4880,77.9,44.9,28.1,81.3,30.5,74.8,21.8,69.9,84.1,27.7,–
Cc1cc(C)cc(SCc2ccc(C(=O)Nc3ccccc3N)cc2)c1,2490,2890,2090,3670,2760,85.1,33.3,29.1,72.9,3.22,78.8,48.5,74.7,78.5,40.1,IC50 (Histone deacetylase 8): > 32000 nM; IC50 [16]: > 32000 nM; IC50 [17]: 381 nM; IC50 (Histone deacetylase 1): 20 nM; IC50 (NIH3T3): 3340 nM; IC50 (Histone deacetylase 2): 139 nM; IC50 (Histone deacetylase): 10720 nM
COc1ccc(SCc2ccc(C(=O)Nc3ccccc3N)cc2)cc1OC,2000,5680,3070,4420,3400,78.9,19.9,20.2,91.5,33.6,79.9,18.1,84.6,80.1,15.2,–
COC(=O)c1ccccc1SCc1ccc(C(=O)Nc2ccccc2N)cc1,2780,–,6680,3610,4490,62.5,44.7,18,92,21.8,55.5,35.1,70.1,46.1,29.8,–
Nc1ccccc1NC(=O)c1ccc(CSc2nccc(C(F)(F)F)n2)cc1,1140,970,1140,1550,1890,80.6,75.4,66.1,93.1,82.7,83.4,54.4,80.1,95.1,68.3,IC50 (Histone deacetylase 8): > 32000 nM; IC50 [16]: > 32000 nM; IC50 [17]: 274 nM; IC50 (Histone deacetylase 1): 11 nM; IC50 (NIH3T3): 1850 nM; IC50 (Histone deacetylase 2): 441 nM; IC50 (Histone deacetylase): 1995 nM

# More lines, main results first:
IC50 (HCT-116 [3]) [nM],IC50 (A549 [5]) [nM],IC50 (HeLa [6]) [nM],IC50 (A-375 [8]) [nM],IC50 (SMMC-7721 [12]) [nM],Structure (SMILES),inhibition of growth at 8 µM (SMMC-7721 [1]) [%],inhibition of growth at 2 µM (A549 [2]) [%],inhibition of growth at 2 µM (SMMC-7721 [4]) [%],inhibition of growth at 8 µM (HCT-116 [7]) [%],inhibition of growth at 2 µM (HCT-116 [9]) [%],inhibition of growth at 8 µM (HeLa [10]) [%],inhibition of growth at 2 µM (A-375 [11]) [%],inhibition of growth at 8 µM (A-375 [13]) [%],inhibition of growth at 8 µM (A549 [14]) [%],inhibition of growth at 2 µM (HeLa [15]) [%],also measured
2630,3270,4250,3700,3740,Cc1ccc(SCc2ccc(C(=O)Nc3ccccc3N)cc2)cc1,82.7,40.5,25.1,84,74.8,79.2,17.5,67,78.3,33.8,–
2870,–,3240,3900,3280,Nc1ccccc1NC(=O)c1ccc(CSc2cccc(F)c2)cc1,83,46.9,18.6,81.3,5.5,78.4,37.7,76.2,72.7,22.5,–
